# High-throughput results from PubChem.
# Most compounds without a hit are left out; they make up all but 2.2% or so of the library.
# V-ATPase pHluor = yeast V-ATPase proton transport regulation by pHLuorin; 350,000 compounds, 0.37% hits; S. cerevisiae, pHLuorin cytosolic pH fluorescence; AID 504577; response, % at 10 µM; in the data active means response mostly above about 7.3%, no sharp cut-off; inactive means mostly below about 5.4%; further: actives read high
# NR2E3 ag-1 = activates human photoreceptor nuclear receptor NR2E3 | Q9Y5X4 | inhibition of corepressor binding, % at 4.78 µM | 320,000 compounds, 0.12% hits | GST-NR2E3/biotin-RetCOR TR-FRET, 1536-well;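 active means percent inhibition above the cutoff of mean plus 3 SD of all tested compounds, set per screening campaign, cut at about 20% in these data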;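 further: 0% = DMSO wells and 100% = biotin wells as full block of FRET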
# Target sequence (Q9Y5X4 whole entry, looked up): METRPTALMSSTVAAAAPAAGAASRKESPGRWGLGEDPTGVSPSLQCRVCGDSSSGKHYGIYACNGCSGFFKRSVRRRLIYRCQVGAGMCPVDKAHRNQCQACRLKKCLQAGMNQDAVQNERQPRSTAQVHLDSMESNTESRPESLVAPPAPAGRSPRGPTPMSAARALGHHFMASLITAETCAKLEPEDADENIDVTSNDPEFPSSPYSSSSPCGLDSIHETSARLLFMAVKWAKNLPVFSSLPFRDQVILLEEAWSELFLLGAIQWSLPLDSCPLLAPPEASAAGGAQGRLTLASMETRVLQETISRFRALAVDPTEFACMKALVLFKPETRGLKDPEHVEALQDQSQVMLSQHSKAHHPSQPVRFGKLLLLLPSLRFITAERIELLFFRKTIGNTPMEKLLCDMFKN
#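 Material: NR2E3–RetCOR corepressor complex / Incubation: Compound–protein incubation for 5 h at 4 °C / Dosing: compound at 4.8 µM, single dose / Detection: time-resolved FRET / Benchmarks: high control biotin, low control 0.6% DMSO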
# GalR3 antagonist = blocks the human galanin receptor 3 | HEK293 GalR3-CNG cAMP membrane potential fluorescence; galR3 body fused to GalR1 C-terminus | AID 651719 | inhibition, % at 3 µM | 360,000 compounds, 0.44% hits;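 active means inhibition above the screen-wide average plus 3 SD, cut at about 13% in these data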;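 further: forskolin and galanin both at EC90 stimulate the cells; cAMP rise reported by CNG channel membrane potential dye signal; 0% = forskolin plus galanin with DMSO and 100% = forskolin alone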
# Target sequence (O60755 1-299 limits assumed): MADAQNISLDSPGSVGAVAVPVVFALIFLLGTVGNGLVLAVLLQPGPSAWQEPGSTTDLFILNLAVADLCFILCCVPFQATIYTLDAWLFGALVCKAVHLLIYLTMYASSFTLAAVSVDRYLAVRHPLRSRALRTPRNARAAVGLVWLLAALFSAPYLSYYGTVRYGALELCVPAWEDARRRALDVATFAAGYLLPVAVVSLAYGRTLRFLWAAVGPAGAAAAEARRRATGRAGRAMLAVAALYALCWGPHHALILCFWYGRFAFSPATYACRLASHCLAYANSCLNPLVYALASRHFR
# NR2E3 ag-2 = agonists of human NR2E3 nuclear receptor; 360,000 compounds, 0.35% hits; Q9Y5X4; CHO-S Gal4-NCOR/VP16-NR2E3 two-hybrid, luciferase; inhibition of corepressor binding, % at 3.98 µM;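 active means inhibition above the mean of all tested compounds plus 3 SD, cut at about 70% in these data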;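 further: 0% = DMSO with NR2E3 transfected cells and 100% = cells lacking NR2E3 construct; higher means lower luciferase signal from less NR2E3 corepressor binding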
# HIV Env fusion = HIV envelope-mediated fusion inhibition. HeLa-JRFL Env/CEM21 cell fusion, luciferase. 360,000 compounds, 1.1% hits. AID 651610. inhibition, % at 12.3 µM;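 active means mean replicate inhibition score of at least 50 and every replicate individually at or above 50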;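 further: 0% = plate neutral controls and 100% = maraviroc near 300 nM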
# FXN GAA850 act = frataxin GAA850 promoter activation; 360,000 compounds, 0.56% hits; activation, % at 6 µM; AID 540364; HEK293 lucGAA850 FXN promoter luciferase reporter, 24 h; percent of 10 µM SAHA response;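 active means activation above the average of all compounds screened plus 3 SD, cutoff fixed separately per campaign, cut at about 7.5% in these data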;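 further: 0% = DMSO wells and 100% = 10 µM SAHA wells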
# V-ATPase pH SP = modulates yeast V-ATPase proton transport. shares compounds with V-ATPase pHluor. S. cerevisiae pHLuorin cytosolic pH. response, % at 10 µM. 980 compounds, 2% hits; in the data active means response above about 24%;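 further: plate controls were vehicle wells for no effect and positive control wells for full effect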
# * hit, by the source's call; nt = no result shown; [ ] = another dose, or the depositor's remark.
SMILES,V-ATPase pHluor,NR2E3 ag-1,GalR3 antagonist,NR2E3 ag-2,HIV Env fusion,FXN GAA850 act,V-ATPase pH SP
COc1ccccc1CNC(=O)C1CCN(c2ncnc3c2nc2n3CCCCC2)CC1,12*,-2,0,22,-4,1,0
Cc1ccccc1S(=O)(=O)N[C@H]1CC[C@@H](CCNS(=O)(=O)c2cccc(F)c2)O[C@H]1CO,nt,nt,nt,nt,10[16.7 µM],nt,nt
Cc1cc(NC(=O)c2cc(-c3ccc(Br)cc3)on2)no1,10*,1,-5,1,13,1,3
CN1c2ccc(-c3cccc(C#N)c3)cc2[C@H]2[C@H](CCN2C(=O)NC2CCCC2)[C@@H]1CO,nt,nt,nt,nt,-11[16.7 µM],nt,nt
COCC#Cc1cnc2c(c1)C(=O)N([C@H](C)CO)C[C@@H](C)[C@H](CN(C)C(=O)NC1CCCC1)O2,nt,nt,nt,nt,0[16.7 µM],nt,nt
C[C@H](CO)N1C[C@H](C)[C@H](CN(C)C(=O)Nc2ccc(C(F)(F)F)cc2)Oc2ccc(NS(=O)(=O)c3ccc(F)cc3)cc2CC1=O,nt,nt,nt,nt,-10[16.7 µM],nt,nt
COc1cc(OC)c(NC(=O)c2sc3ncn(CC(=O)N4CCOCC4)c(=O)c3c2C)cc1Cl,6.4*,8,5,-13,-10,1,-12
COC(=O)c1ccc(NC(=O)c2snnc2-c2ccccc2)cc1,8.2*,3,-5,2,0,-2,2
O=[N+]([O-])c1ccc2c(c1)-c1ccccc1C2=NO,20*,nt,-7,-13,0,-3,119*
O=C1N[C@@H](Cc2ccccc2)COC(=O)[C@@H](Cc2ccc(F)cc2)C/C=C\C[C@@H]1CC(=O)N(CCO)Cc1ccccc1,-3,nt,1,-17,-38,-2,nt
C[C@]12CCC(=O)N1CCc1c2[nH]c2ccccc12,nt,nt,nt,nt,7[16.7 µM],nt,nt
CCOC(=O)C1CCN(C(=O)COC(=O)/C=C/c2ccccc2)CC1,9.4*,nt,-6,5,nt,3,-5
O=C(Nc1ccc2c(c1)[C@H]1C[C@H](CC(=O)N3CCOCC3)O[C@@H](CO)[C@H]1O2)C1CCOCC1,nt,nt,nt,nt,34[16.7 µM],nt,nt
CCCC[C@@H]1C=C(C(=O)O)[C@H](c2ccc(CC)cc2)N1S(=O)(=O)c1ccc(C)cc1,2,nt,1,-11,5,0,nt
CC(C)[C@H](CO)Nc1nc(Nc2ccc(Cl)c(C(=O)O)c2)c2ncn(C(C)C)c2n1,-2,-4,5,-3,3,-2,nt
Cc1ccc(S(=O)(=O)N2CCN(C(=O)COC(=O)CCOc3ccccc3C)CC2)cc1,12*,2,-6,21,-8,0,3
CSc1nc2cc(S(=O)(=O)N3CCOCC3)ccc2s1,19*,4,-5,-1,-13,2,0
Cc1cccc2nc(-c3cccnc3)c(NCCC(C)C)n12,12*,-4,-5,-33,-4,3,-1
CCNC(=O)C[C@H]1CC[C@@H]2[C@H](COc3ccc(NC(=O)Nc4ccc(F)cc4)cc3C(=O)N2C)O1,nt,nt,nt,nt,14[16.7 µM],nt,nt
CCOC(=S)SCC(=O)N1CCc2cc(OC)c(OC)cc2C1C1C(=O)CC(C)(C)CC1=O (stereo not drawn),20*,-1,6,-11,1,1,-3
C/C(=N\NC(=S)NC1CCCCC1)c1cccc(C(F)(F)F)c1,13*,-6,0,-11,23,4,2
Cc1cc(NC(=O)C(C)SCC(=O)Nc2ccccc2C(C)(C)C)no1 (stereo not drawn),9.9*,-1,-2,-14,27,3,-4
CC=Cc1ccc2n(c1=O)C[C@@H]1[C@@H](CO)[C@H](C(=O)NCc3ccccc3Cl)N(S(C)(=O)=O)[C@H]21 (mixture of isomers),nt,nt,nt,nt,5[16.7 µM],nt,nt
CCc1cc(-c2cnnn2Cc2ccc3ccccc3c2)ccc1-c1cn(CC(C)C)nn1,7.2*,nt,-6,-37,-42,0,1
CCOC(=O)C1CCCN(c2c(NCCCN3CCCC(C)C3)c(=O)c2=O)C1 (stereo not drawn),13*,1,3,-7,7,1,-1
SMILES,V-ATPase pHluor,NR2E3 ag-1,GalR3 antagonist,NR2E3 ag-2,HIV Env fusion,FXN GAA850 act,V-ATPase pH SP
CCCNc1ncnc2ccc(Br)cc12,nt,nt,nt,nt,22[16.7 µM],nt,nt
C[C@@H]1CN([C@@H](C)CO)C(=O)c2cc(NS(=O)(=O)c3cccs3)ccc2O[C@@H]1CN(C)S(=O)(=O)c1cccs1,nt,nt,nt,nt,-32[16.7 µM],nt,nt
[N-]=[N+]=NCCNC(=O)Nc1ccccc1,nt,nt,nt,nt,-4[16.7 µM],nt,nt
COC(=O)c1ccc(C2=NOC(C)(c3sc(-c4ccc(Cl)cc4)nc3C)C2)cc1 (stereo not drawn),2,0,-6,-40,36,0,nt
O=C(O)c1ccc(/C=N/N2CCN(C3c4ccccc4-c4ccccc43)CC2)cc1,19*,-2,3,18,0,1,46*
O=C(O)CCc1ccc(-c2ccc(Br)cc2)n1-c1ccc(O)cc1,12*,nt,-10,8,1,0,-4
NNC(=O)CNc1ccccc1Cl,8.4*,-1,-3,24,-9,2,3
COC(C(=O)Nc1c(F)cccc1F)c1ccccc1 (stereo not drawn),10*,-2,-6,22,1,-2,-7
O=C(COC(=O)CSc1ccc2ccccc2c1)Nc1ccccc1OC(F)F,11*,5,-4,-16,nt,1,-1
O=C(NCC(c1ccco1)N1CCc2ccccc2C1)c1ccc(Cl)c([N+](=O)[O-])c1 (stereo not drawn),0,1,-2,-6,-4,-2,nt
O=C(OCc1ccccc1Cl)c1cccnc1Cl,9.5*,2,-2,-8,-27,2,1
COc1ccc2c(c1)oc(=O)c1ccccc12,0,0,-1,-32,nt,4,nt
C[C@H]1CN([C@@H](C)CO)S(=O)(=O)c2ccc(C3=CCCC3)cc2O[C@H]1CN(C)C(=O)c1ccccn1,nt,nt,nt,nt,-1[16.7 µM],nt,nt
CCOC(=O)c1c(C)[nH]c(C(=O)C(C)Cl)c1C (stereo not drawn),-1,-1,-2,10,34,-1,nt
Cc1cc(/C=C2/SC(=S)N(c3ccc([N+](=O)[O-])cc3)C2=O)c(C)n1-c1cccnc1,3,5,0,2,45,0,nt
O=C(CCC(=O)N1CCSc2ccccc21)NCCc1ccccc1,-2,3,nt,9,-6,0,nt
O=c1c2ccccc2ncn1-c1ccc(Cl)cc1,-4,-1,-2,-42,6,4,4
CN(CC(=O)Nc1ccc(S(N)(=O)=O)cc1)Cc1ccccc1F,-2,1,8,-5,-3,-1,nt
COc1cccc2cc(C(=O)C3=C(O)C(=O)N(CCN4CCOCC4)C3c3ccc(Cl)cc3)oc12 (stereo not drawn),1,4,-5,1,-4,-2,nt
O=C(Sc1nnc(-c2ccccc2)o1)N1c2ccccc2Sc2ccccc21,-1,2,6,-41,2,2,-2
CCO[C@H]1OC(C(=O)N2CCCC2)=C[C@@H](c2ccc(Br)cc2)[C@@H]1CCCO,nt,nt,nt,nt,0[16.7 µM],nt,nt
